# Screens (PubChem)
# An excerpt weighted towards active compounds, which were near 1.8% of everything screened.
# NPY-Y1 PAM-ag – potentiators or agonists of human neuropeptide Y receptor Y1; P25929; NPY-Y1 expressing cells, potentiator/agonist activation; activation, % at 3.6 µM; 0.37% of 220,000 active; AID 1304; in the data active = activation above about 33%, passing the limit was not always enough;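 also: cells stimulated with NPY at EC10 then isoproterenol at EC100; 0% = low agonist plus stimulus and 100% = saturating agonist plus stimulus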
# NPY Y1 blocker – blocks the human neuropeptide Y Y1 receptor; P25929; HEK293-CNG Y1 cells, membrane potential fluorescence; NPY at EC95, then isoproterenol; inhibition, % at 3.6 µM; 1% of 200,000 active; AID 1040;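 active = inhibition above the campaign mean inhibition of all tested compounds plus 3 SD, cut at about 20% in these data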;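 also: 0% = DMSO wells given NPY plus isoproterenol and 100% = isoproterenol alone without NPY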
#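 Test system – HEK293 Y1/CNG channel cell line · Also added – NPY agonist 25 nM, then isoproterenol 1 µM plus Ro 20-1724 25 µM · Compound dosing – one concentration, 3.6 µM, in 0.4% DMSO · Schedule – compound incubation 1 h at room temperature, readout 45 min post-stimulation · Technique – fluorescence, membrane potential probe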
# NPY-Y2 antag – blocks the human neuropeptide Y Y2 receptor. inhibition, % at 2.7 µM. AID 793. NPY-Y2 expressing cells, antagonist mode. P49146. 0.99% of 140,000 active; in the data active = inhibition above about 17%;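 also: 0% = vehicle with agonist challenge and 100% = reference antagonist with challenge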
# Target sequence (P49146 whole entry, looked up): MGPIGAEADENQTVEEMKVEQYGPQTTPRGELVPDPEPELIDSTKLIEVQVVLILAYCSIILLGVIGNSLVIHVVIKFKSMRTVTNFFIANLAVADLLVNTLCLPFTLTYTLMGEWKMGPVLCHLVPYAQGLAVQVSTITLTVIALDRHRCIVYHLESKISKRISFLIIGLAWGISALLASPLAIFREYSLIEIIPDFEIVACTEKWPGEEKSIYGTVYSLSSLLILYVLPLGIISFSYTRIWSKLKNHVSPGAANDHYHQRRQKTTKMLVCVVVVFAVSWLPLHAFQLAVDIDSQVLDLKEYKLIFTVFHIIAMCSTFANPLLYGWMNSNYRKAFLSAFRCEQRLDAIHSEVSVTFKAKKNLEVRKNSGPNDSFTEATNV
# NPY-Y2 PAM-ag – potentiates or activates human NPY-Y2 receptor; P49146; cells expressing NPY-Y2, potentiator/agonist read-out; activation, % at 3.6 µM; 0.45% of 220,000 active; in the data active = activation above about 27%;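 also: cells stimulated with NPY near EC25 plus isoproterenol at EC100; 0% = vehicle plus submaximal agonist and 100% = vehicle plus saturating agonist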
# NPY1 antag ctr – antagonizes human NPY-Y1, counter-screen to NPY-Y2 antagonists; shares compounds with NPY-Y2 antag; cell-based NPY-Y1 antagonism counterscreen; inhibition, % at 3.6 µM; 19% of 710 active; in the data active = inhibition above about 20%;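 also: cells challenged with NPY then isoproterenol with cAMP sensed through a CNG channel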
# NPY2 antag conf – human NPY-Y2 antagonism, confirmation; AID 1257; HEK293 NPY-Y2 CNG channel, membrane potential fluorescence; inhibition, % at 2.8 µM; shares compounds with NPY-Y2 antag; 32% of 710 active;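 active = mean inhibition of triplicate wells above the hit cutoff set in the primary screen, cut at about 17% in these data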;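 also: 0% = DMSO with NPY challenge and 100% = BIIE0246 high control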
# Active calls of the source: *; · = not tested or not shown.
SMILES,NPY-Y1 PAM-ag,NPY Y1 blocker,NPY-Y2 antag,NPY-Y2 PAM-ag,NPY1 antag ctr,NPY2 antag conf
CCS(=O)(=O)N1Cc2ccccc2CC1C(=O)Nc1ncc(C)s1 (stereo not given),-23,1,·,-3,·,·
CCCn1c(N)c(C(=O)COc2ccc(Br)cc2F)c(=O)n(C)c1=O,11,6,·,12,·,·
CCOc1ccc(C(C(=O)NC2CCCC2)N(Cc2ccccc2)C(=O)c2nsc(Cl)c2Cl)cc1 (stereo not given),-25,18,25*,-16,21*,14
Cc1ccc(C(C(=O)NCc2ccco2)N(CCc2ccccc2)C(=O)Cn2nnc3ccccc32)o1 (stereo not given),2,19,32*,0,20*,11
CCOc1ccc(CN(C)CCc2ccccn2)cc1,9,4,·,5,·,·
COC(=O)c1c(C)oc2ccc(N(C(=O)c3ccncc3)S(=O)(=O)c3ccccc3)cc12,-17,-2,7,4,·,·
CCOC(=O)c1ccccc1NC(=O)CSc1nnc(COc2ccccc2C)n1C,-17,14,19*,-17,17,11
OC1(c2ccccc2)CCN(Cc2ccccc2)C2CCCCC21 (stereo not given),-27,18,29*,-25,19,43*
O=C1c2ccccc2NC(c2ccc(Cl)cc2Cl)N1Cc1ccccc1 (stereo not given),-12,14,28*,-16,6,11
COc1ccc(CNc2nc3ccccc3n2CCN2CCCCC2)cc1,-9,9,·,11,·,·
CC1=CC(C)(C)N(C(=O)CCl)c2cc(C)ccc21,8,0,·,2,·,·
CCN(CC)CC(=O)Nc1sc(C)c(C)c1C(=O)c1ccc(C)cc1,-16,2,·,-7,·,·
COc1ccc(-c2nnn(CC(=O)N(CCCN3CCOCC3)C(C(=O)NC3CCCC3)c3ccco3)n2)cc1 (stereo not given),-2,10,·,1,·,·
CC1=CC(C)(C)N(S(=O)(=O)c2ccc(C)cc2)c2ccc(C)cc21,7,8,21*,-2,24*,20*
COc1ccccc1OCC(O)Cn1c(=N)n(CCN2CCCCC2)c2ccccc21 (stereo not given),-53,17,45*,-7,31*,39*
Oc1ccc(Cl)cc1CNn1cnnc1,3,5,·,-7,·,·
Cc1ccc(C(=O)Nc2cc([N+](=O)[O-])ccc2C)cc1,1,4,·,0,·,·
CCc1nc(N(CC)CC)c2oc3ccccc3c2n1,-15,14,19*,-9,9,6
COc1ccc(/C=C/C(=O)NC(C)CCc2ccccc2)cc1 (stereo not given),2,19,22*,3,11,7
CC(C)n1c(C(=O)OCC(=O)NCc2ccc3c(c2)OCO3)cc2occc21,-23,5,14,-6,·,·
Cc1nn(C(C)(C)C)c(OC(=O)c2cccs2)c1Sc1ccccc1,-18,13,26*,7,11,6
Nc1nonc1-c1nc2ccccc2n1Cc1ccc(Cl)cc1,7,14,28*,11,28*,27*
O=C(CN1CCCC1)N1CCCc2c1c(=O)oc1ccc(OCc3ccccc3)cc21,-39,17,19*,-11,23*,28*
COc1ccccc1-c1ccc(SCc2ccc(C)cc2)nn1,-25,21*,·,-22,·,·
CC(=O)c1cccc(NC(=O)/C(=C\c2ccco2)NC(=O)c2cccs2)c1,0,5,0,-9,·,·
SMILES,NPY-Y1 PAM-ag,NPY Y1 blocker,NPY-Y2 antag,NPY-Y2 PAM-ag,NPY1 antag ctr,NPY2 antag conf
Cn1cc(C(=O)CCl)c2ccccc21,6,1,·,0,·,·
Cn1ccnc1SCC(=O)Nc1cccc(O)c1,-7,7,18*,13,-3,-2
Cc1ccc(NS(=O)(=O)c2ccc(NC(=O)c3cccs3)cc2)c(C)c1,-6,-7,-3,-6,·,·
CN(/N=C/c1ccncc1)C1=NS(=O)(=O)c2ccccc21,25,4,21*,4,2,1
COC(=O)c1ccccc1NC(=O)c1cnn2c(C(F)F)cc(C3CC3)nc12,-34,16,19*,1,44*,32*
CCOc1ccccc1-c1ccc(C(=O)NCc2ccccc2)o1,-43,7,2,-13,·,·
COC(=O)c1cc(C(=O)c2ccccc2)n2c(=O)/c(=C\N(C)C)sc12,13,·,·,18,·,·
C/C(=C\C(=O)c1ccc(Br)cc1)NCc1ccc(C)cc1,3,11,21*,-4,8,10
Nc1c(-c2ccccc2)cnn1-c1cccc(C(F)(F)F)c1,8,-4,2,6,·,·
O=C(O)CCC(=O)Nc1nnc(C(F)(F)F)s1,-9,5,0,1,·,·
CCCn1c2ccccc2c2cc(C(=O)O)ccc21,-17,7,19*,-12,5,8
N#Cc1nc(COc2cccc(Cl)c2)oc1N1CCN(c2ccccc2)CC1,-20,8,25*,-18,15,20*
O=C(Nc1ccccc1)OCc1cc(-c2ccccc2Cl)on1,-10,16,22*,-19,19,18*
N#Cc1ccc(-c2cccnc2)nc1SCc1ccc(Cl)c(Cl)c1,2,4,27*,10,19,21*
Nc1nc(CCl)nc(Nc2ccccc2)n1,12,-3,·,-8,·,·
CCOC(=O)C(C(C)=O)C(c1ccc(OCCC(C)C)cc1)C(C(C)=O)C(=O)OCC (stereo not given),-22,18,22*,-3,13,7
CCOC(=O)c1cnc2ccc(OC)cc2c1NCc1ccccc1,-75,27*,19*,-51,·,·
CC(C)C(NS(=O)(=O)c1cccs1)C(=O)NCc1ccc2c(c1)OCO2 (stereo not given),12,-2,4,-2,·,·
Cc1ccc(NC(=O)c2sc3nc(CCl)[nH]c(=O)c3c2C)c(C)c1,9,1,·,-2,·,·
COCCCNC(=O)[C@H](CSCc1ccccc1)N1Cc2ccccc2C1=O,-5,·,·,-15,·,·
CCN1C(=O)C(Cc2nc3ccccc3c(=O)n2-c2ccccc2)c2ccccc21 (stereo not given),-19,11,23*,-7,5,9
CCC[N+](CC#Cc1ccccc1)(CCC)CC(=O)OC,12,1,4,6,·,·
O=[N+]([O-])c1ccc(-c2csc3[n+]2CCS3)cc1,-10,20,23*,-11,5,4
CCNC(=O)CSc1nnc(-c2cc(-c3ccc(Cl)cc3)nc3ccccc23)o1,-49,11,5,-25,·,·
O=P(CCCCCCCCCP(=O)(c1ccccc1)c1ccccc1)(c1ccccc1)c1ccccc1,27,-7,18*,-16,2,111*
COc1ccc(C(=O)NCC(=O)N/N=C(C)\C=C\c2ccccc2)cc1OC,12,2,·,-5,·,·
